From ChEMBL document CHEMBL3627597, “Synthesis of Fluorine-Containing Phosphodiesterase 10A (PDE10A) Inhibitors and the In Vivo Evaluation of F-18 Labeled PDE10A PET Tracers in Rodent and Nonhuman Primate” (J Med Chem, 2015)

Experiments:
[1] = test system: Blood; experiment: Biodistribution in Sprague-Dawley rat blood at 1.48 to 2.22 MBq, iv measured at 5 mins by gamma counting analysis; format: ADME, organism-based; details: in vivo
In short: (§1)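 Male Sprague-Dawley rats (250 - 400 g), tail-vein injection of 1.48 - 2.22 MBq radiotracer under 2.5% isoflurane in oxygen; n=4 per time point, euthanized at 5, 30 and 60 min p.i. Brain regions obtained by gross dissection; peripheral tissues collected. Samples weighed, gamma-counted against a diluted-injectate standard; %ID/g calculated.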

[2] = test system: Liver; experiment: Biodistribution in Sprague-Dawley rat liver at 1.48 to 2.22 MBq, iv measured at 5 mins by gamma counting analysis; format: ADME, organism-based; details: in vivo; in short: as §1
[3] = test system: Kidney; experiment: Biodistribution in Sprague-Dawley rat kidney at 1.48 to 2.22 MBq, iv measured at 5 mins by gamma counting analysis; format: ADME, organism-based; details: in vivo; in short: as §1
[4] = test system: Muscle tissue; experiment: Biodistribution in Sprague-Dawley rat muscle at 1.48 to 2.22 MBq, iv measured at 5 mins by gamma counting analysis; format: ADME, organism-based; details: in vivo; in short: as §1
[5] = test system: Rattus norvegicus; experiment: Biodistribution in Sprague-Dawley rat fat tissue at 1.48 to 2.22 MBq, iv measured at 5 mins by gamma counting analysis; format: ADME, organism-based, Adipose tissue; details: in vivo; in short: as §1
[6] = test system: Bone; experiment: Biodistribution in Sprague-Dawley rat bone at 1.48 to 2.22 MBq, iv measured at 5 mins by gamma counting analysis; format: ADME, organism-based, Bone element; details: in vivo; in short: as §1
[7] = test system: Brain; experiment: Biodistribution in Sprague-Dawley rat brain at 1.48 to 2.22 MBq, iv measured at 5 mins by gamma counting analysis; format: ADME, organism-based; details: in vivo; in short: as §1
[8] = test system: Blood; experiment: Biodistribution in Sprague-Dawley rat blood at 1.48 to 2.22 MBq, iv measured at 30 mins by gamma counting analysis; format: ADME, organism-based; details: in vivo, 0.5 h; in short: as §1
[9] = test system: Liver; experiment: Biodistribution in Sprague-Dawley rat liver at 1.48 to 2.22 MBq, iv measured at 30 mins by gamma counting analysis; format: ADME, organism-based; details: in vivo, 0.5 h; in short: as §1
[10] = test system: Kidney; experiment: Biodistribution in Sprague-Dawley rat kidney at 1.48 to 2.22 MBq, iv measured at 30 mins by gamma counting analysis; format: ADME, organism-based; details: in vivo, 0.5 h; in short: as §1
[11] = test system: Muscle tissue; experiment: Biodistribution in Sprague-Dawley rat muscle at 1.48 to 2.22 MBq, iv measured at 30 mins by gamma counting analysis; format: ADME, organism-based; details: in vivo, 0.5 h; in short: as §1
[12] = test system: Rattus norvegicus; experiment: Biodistribution in Sprague-Dawley rat fat tissue at 1.48 to 2.22 MBq, iv measured at 30 mins by gamma counting analysis; format: ADME, organism-based, Adipose tissue; details: in vivo, 0.5 h; in short: as §1
[13] = test system: Bone; experiment: Biodistribution in Sprague-Dawley rat bone at 1.48 to 2.22 MBq, iv measured at 30 mins by gamma counting analysis; format: ADME, organism-based, Bone element; details: in vivo, 0.5 h; in short: as §1
[14] = test system: Brain; experiment: Biodistribution in Sprague-Dawley rat brain at 1.48 to 2.22 MBq, iv measured at 30 mins by gamma counting analysis; format: ADME, organism-based; details: in vivo, 0.5 h; in short: as §1
[15] = test system: Blood; experiment: Biodistribution in Sprague-Dawley rat blood at 1.48 to 2.22 MBq, iv measured at 60 mins by gamma counting analysis; format: ADME, organism-based; details: in vivo, 1 h; in short: as §1
[16] = test system: Liver; experiment: Biodistribution in Sprague-Dawley rat liver at 1.48 to 2.22 MBq, iv measured at 60 mins by gamma counting analysis; format: ADME, organism-based; details: in vivo, 1 h; in short: as §1
[17] = test system: Kidney; experiment: Biodistribution in Sprague-Dawley rat kidney at 1.48 to 2.22 MBq, iv measured at 60 mins by gamma counting analysis; format: ADME, organism-based; details: in vivo, 1 h; in short: as §1
[18] = test system: Muscle tissue; experiment: Biodistribution in Sprague-Dawley rat muscle at 1.48 to 2.22 MBq, iv measured at 60 mins by gamma counting analysis; format: ADME, organism-based; details: in vivo, 1 h; in short: as §1
[19] = test system: Rattus norvegicus; experiment: Biodistribution in Sprague-Dawley rat fat tissue at 1.48 to 2.22 MBq, iv measured at 60 mins by gamma counting analysis; format: ADME, organism-based, Adipose tissue; details: in vivo, 1 h; in short: as §1
[20] = test system: Bone; experiment: Biodistribution in Sprague-Dawley rat bone at 1.48 to 2.22 MBq, iv measured at 60 mins by gamma counting analysis; format: ADME, organism-based, Bone element; details: in vivo, 1 h; in short: as §1
[21] = test system: Brain; experiment: Biodistribution in Sprague-Dawley rat brain at 1.48 to 2.22 MBq, iv measured at 60 mins by gamma counting analysis; format: ADME, organism-based; details: in vivo, 1 h; in short: as §1
[22] = test system: Striatum; experiment: Biodistribution in Sprague-Dawley rat striatum at 1.48 to 2.22 MBq, iv measured at 30 mins by gamma counting analysis; format: ADME, organism-based; details: in vivo, 0.5 h; in short: as §1
[23] = Ratio of drug level in striatum to cerebellum in Sprague-Dawley rat at 1.48 to 2.22 MBq, iv measured at 5 to 30 mins by gamma counting analysis; format: ADME, organism-based; details: in vivo
In short: (§2)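 Striatum, cerebellum and cortex obtained by gross dissection from Sprague-Dawley rats (250 - 400 g, n=4 per time point) after tail-vein injection of 1.48 - 2.22 MBq under isoflurane anesthesia. Tissues weighed and gamma-counted with an injectate standard to give %ID/g; ratios taken from striatal versus non-target uptake.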

[24] = test system: Nucleic Acid; experiment: Ratio of drug level in striatum to cortex in Sprague-Dawley rat at 1.48 to 2.22 MBq, iv measured at 5 to 30 mins by gamma counting analysis; format: ADME, organism-based; details: in vivo; in short: as §2

Row | Drug uptake [1] | Drug uptake [2] | Drug uptake [3] | Drug uptake [4] | Drug uptake [5] | Drug uptake [6] | Drug uptake [7] | Drug uptake [8] | Drug uptake [9] | Drug uptake [10] | Drug uptake [11] | Drug uptake [12] | Drug uptake [13] | Drug uptake [14] | Drug uptake [15] | Drug uptake [16] | Drug uptake [17] | Drug uptake [18] | Drug uptake [19] | Drug uptake [20] | also measured | Structure (SMILES)
1 | 0.459 % ID/g | 9.99 % ID/g | 2.471 % ID/g | 0.223 % ID/g | 0.22 % ID/g | 0.222 % ID/g | 0.114 % ID/g | 0.345 % ID/g | 5.67 % ID/g | 1.364 % ID/g | 0.178 % ID/g | 0.491 % ID/g | 1.418 % ID/g | 0.046 % ID/g | 0.345 % ID/g | 6.79 % ID/g | 1.216 % ID/g | 0.103 % ID/g | 0.368 % ID/g | 2.037 % ID/g | Drug uptake [21]: 0.026 % ID/g; Drug uptake [22]: Active; Ratio [23]: > 2; Ratio [24]: > 2 | Cn1cc(-c2ccncc2)c(-c2ccc(OCc3cc(CCC[18F])c4ccccc4n3)cc2)n1
2 | 0.471 % ID/g | 10.16 % ID/g | 1.799 % ID/g | 0.227 % ID/g | 0.343 % ID/g | 0.421 % ID/g | 0.128 % ID/g | 0.416 % ID/g | 4.01 % ID/g | 1.351 % ID/g | 0.174 % ID/g | 0.352 % ID/g | 4.055 % ID/g | 0.094 % ID/g | 0.201 % ID/g | 3.1 % ID/g | 0.573 % ID/g | 0.107 % ID/g | 0.222 % ID/g | 5.62 % ID/g | Drug uptake [21]: 0.069 % ID/g; Drug uptake [22]: Active; Ratio [23]: > 2; Ratio [24]: > 2 | Cn1cc(-c2ccncc2)c(-c2ccc(OCc3cc(C[18F])c4ccccc4n3)cc2)n1
3 | 0.699 % ID/g | 4.74 % ID/g | 5.969 % ID/g | 0.419 % ID/g | 0.225 % ID/g | 0.487 % ID/g | 0.353 % ID/g | 0.771 % ID/g | 1.53 % ID/g | 1.793 % ID/g | 0.488 % ID/g | 0.254 % ID/g | 0.441 % ID/g | 0.509 % ID/g | 0.646 % ID/g | 0.527 % ID/g | 1.037 % ID/g | 0.379 % ID/g | 0.123 % ID/g | 0.49 % ID/g | Drug uptake [21]: 0.421 % ID/g; Drug uptake [22]: Active | Cn1cc(-c2ccncc2)c(-c2ccc(OCc3cc(OCCOCCOCC[18F])c4ccccc4n3)cc2)n1
4 | 0.44 % ID/g | 3.99 % ID/g | 0.981 % ID/g | 0.155 % ID/g | 0.139 % ID/g | 0.133 % ID/g | 0.213 % ID/g | 0.424 % ID/g | 0.987 % ID/g | 0.632 % ID/g | 0.265 % ID/g | 0.139 % ID/g | 0.17 % ID/g | 0.353 % ID/g | 0.401 % ID/g | 0.554 % ID/g | 0.485 % ID/g | 0.228 % ID/g | 0.066 % ID/g | 0.337 % ID/g | Drug uptake [21]: 0.343 % ID/g; Drug uptake [22]: Active | Cn1cc(-c2ccncc2)c(-c2ccc(OCc3cc(COCC[18F])c4ccccc4n3)cc2)n1
5 | 0.353 % ID/g | 6.87 % ID/g | 1.887 % ID/g | 0.339 % ID/g | 0.404 % ID/g | 0.522 % ID/g | 0.41 % ID/g | 0.376 % ID/g | 3 % ID/g | 1.034 % ID/g | 0.236 % ID/g | 0.576 % ID/g | 4.035 % ID/g | 0.191 % ID/g | 0.15 % ID/g | 1.6 % ID/g | 0.533 % ID/g | 0.092 % ID/g | 0.477 % ID/g | 6.3 % ID/g | Drug uptake [21]: 0.125 % ID/g; Drug uptake [22]: Active; Ratio [23]: > 2; Ratio [24]: > 2 | Cn1cc(-c2ccncc2)c(-c2ccc(OCc3cc([18F])c4ccccc4n3)cc2)n1
